The EternaBench riboswitch data

Tested on: MS2 coat protein
Experiment: apparent Kd, MS2 coat protein; higher = weaker binding; RNA-MaP array; FMN 200 µM where present
Method in brief: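 Designs were transcribed by stalled E. coli RNA polymerase on Illumina sequencing-chip clusters. They were titrated with SNAP-549-labelled MS2 coat protein from 0.7 or 1.5 nM, doubling to 3 µM, in 100 mM Tris-HCl pH 7.5, 80 mM KCl, 4 mM MgCl2, BSA, DTT, yeast tRNA and Tween-20, without and then with constant ligand. The apparent Kd is the median of filtered per-cluster fits after normalisation of green signal to red-channel RNA signal and control-cluster median Fmax.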

[1] = designed as: OFF switch for flavin mononucleotide, no ligand
[2] = ligand present: flavin mononucleotide, designed as: OFF switch for flavin mononucleotide
[3] = designed as: ON switch for flavin mononucleotide, no ligand
[4] = ligand present: flavin mononucleotide, designed as: ON switch for flavin mononucleotide

| Sequence | apparent Kd [1] | apparent Kd [2] | apparent Kd [3] | apparent Kd [4] |
| --- | --- | --- | --- | --- |
| UUAUGGCUAGGAUAUGCACGUGCAUGUUCAAGUCAAAGAAGACAUGAGGAUCACCCAUGUAGAAGGAGCGGUAC | 37.8 nM | 24.2 nM | – | – |
| AAAUACCAAGGAUAUACAUGAGGAUCACCCAUGUACAAACCCGUGGAACGGAUCUUUGGUAGAAGGUGGACAUA | 13.9 nM | 11.9 nM | – | – |
| CUUUCCAGGUAGAAGGGAUUACUACAUGAGGAUCACCCAUGUCGAUUGAUCAGGAUAUGCCUGUCACGACGCGUGAUGCUAGAG | – | – | 322 nM | 66.3 nM |
| GGAGGACAUGAGGAUCACCCAUGUGGAUGGGCGCUAGGAUAUGCGUGCGGGAAGAGUGGAGCAGAAGGAGUGGGUU | – | – | 48.3 nM | 42.2 nM |
| AAAACACGCGAGAAGGAGGCCUGAUCCUCCACAUGAGGAUCACCCAUGUGCCUAGGAUAUCGCAACCUUUCAGGUUACACCUGG | 70 nM | 10.2 nM | – | – |
| GCCUCAGAAUUAAUUGUGAGAGGCAGAAGGCUAUAUCUCGUGGUAAACAUGAGGAUCACCCAUGUAGAGGAUAUGCUAUUACAG | 8.25 nM | 9.99 nM | – | – |
| ACCAUUUACUAAUCCUCUAUACAUGAGGAUCACCCAUGUUAAGAGGAUAUCAUCGUUCGCCGCGUUGAGAAGGCUUAGCAUUCG | 14.8 nM | 23.1 nM | – | – |
| AACAUACUGUACAUGAGGAUCACCCAUGUUCGGGCACUGUACAGAAGGCACGGGCAAAUGCGAGGUGAGGAUAUGUAGUUAGUG | – | – | 122 nM | 49.8 nM |
| AUAUCUAUAUCAGGAUAUGGACAGGCCUGUCCGUAUUGAGACAGUAACAUGAGGAUCACCCAUGUCCAGAAGGGAUCGAUGUAU | 48 nM | 40.2 nM | – | – |
| AGUUAAUAUCGAGGAUAUGUCUAGACACAUGAGGAUCACCCAUGUAUGUGUAUAGAAGGCGAUAUUAACAGCAUGUUACAUGCC | – | – | 37.2 nM | 15.6 nM |
| AGCAUGUUUACAUGAGGAUCACCCAUGUUUUUUUAGGAUAUCAGAAGGUACAAUUUGUGUUAGAGUAAGGAUAUGAUAUAUGCG | – | – | 12.6 nM | 8.88 nM |
| GGUGCACGCACAGGAUAUCCGGCGACGCUCGUCGGAGAAGGGUGACAUGAGGAUCACCCAUGUACGUGCAACUCAGUUUGAGAG | – | – | 35.7 nM | 28.1 nM |
| AUCAGCUCGUCAGGAUAUACGUCACUGCUUCGGCAGUGUGGUAAGAUCACAUGAGGAUCACCCAUGUAGAAGGGACGAGCUGAC | 13.6 nM | 237 nM | – | – |
| GGGCCACAUGAGGAUCACCCAUGUAAACCCGUGCUCAGGGCACAGGAUAUGGGUCGGGAUGAGACCCAGAAGGGUGGUCUGGCC | – | – | 33.4 nM | 18.2 nM |
| AGCUGACAAGGAUAUACUCGGGAUGCUAGUCGCGCAGAAGCACAUGAGGAUCACCCAUGUAGAAGGUGUCAGAA | 158 nM | 83.2 nM | – | – |
| UCGGAAUUCAAGAAGGACAUGAGGAUCACCCAUGUAGGAUAUUGACCCGAAUUGUGGGUUUUGCUGAUGCACUUCCCGAGGACA | – | – | 147 nM | 11.6 nM |
| AAAAAACAUGAGGAUCACCCAUGUUAGGAUAUCCUGCAGAAAAAAAAAAAAAACUGCAGGAGAAGGAGCAAGGA | 90 nM | 104 nM | – | – |
| CACCCUGAUGUCAGGAUAUGCGCGUCGCGCCUCGAGCAGAAGGGACAUGAGGAUCACCCAUGUUGUCUCUUGGG | 48.9 nM | 98.7 nM | – | – |
| UAUUAGCUAGGAUAUACAUGAGGAUCACCCAUGUCACGGGUCCACUUGUCCUAUGCGUGUAGAAGGAGCGACCC | 22.4 nM | 25.8 nM | – | – |
| AUGCUUCACACAGGAUAUUACAACAUGAGGAUCACCCAUGUACAUGACAUGAGGAUCACCCAUGUUAAGAAGGGUGUGAAGCAU | 261 nM | 505 nM | – | – |
| GUUUAGUGAGGAUAUGUGGCGUCGAUCGAGCGCGGUCUGCUACAGAAGGCACAUGAGGAUCACCCAUGUUUCUC | 258 nM | 371 nM | – | – |
| AAGACUAGAGGAUAUACAUGAGGAUCACCCAUGUAACUGUCAGGUGACUGACGGAAAAGUAGAAGGCUAGUCAA | 16.6 nM | 20 nM | – | – |
| CGGGUCUGAGGAUAUCCAUCUUCAUACAUGAGGAUCACCCAUGUUUACCCUUGGGUUCCUGGAGAAGGCAGUUUUC | 166 nM | 162 nM | – | – |
